ChEMBL document CHEMBL1158052, “Tripfordines A-C, sesquiterpene pyridine alkaloids from Tripterygium wilfordii, and structure anti-HIV activity relationships of Tripterygium alkaloids” (J Nat Prod, 2006)
≈ marks a conversion by molar mass, not a printed value. Calls of active or inactive are those of the source. The rule behind the calls is not given here.

Columns and labels:
[1] = test system: Human immunodeficiency virus 1; experiment: Antiviral activity against HIV1 infected human H9 lymphocytes assessed as suppression of viral replication; type: functional, organism-based
How it was run: (§1)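 EC50 is the sample concentration that suppresses HIV replication by 50%. Cytotoxic IC50 is the concentration toxic to 50% of mock-infected cells. Therapeutic index is IC50 divided by EC50.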

[2] = Therapeutic index, ratio of IC50 for human H9 lymphocytes to EC50 for HIV1; conditions: HIV-1, read-out: Ratio IC50/EC50; how it was run: as §1
[3] = test system: H9; experiment: Cytotoxicity against mock-infected human H9 lymphocytes; type: cell-based
How it was run: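 Mock-infected cells, run alongside the HIV replication suppression assay, were exposed to test sample. IC50 was taken as the concentration toxic to 50% of the mock-infected cells.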

[4] = test system: A549; experiment: Cytotoxicity against human A549 cells; type: functional, cell-based
[5] = test system: HCT-8; experiment: Cytotoxicity against human HCT8 cells; type: functional, cell-based
[6] = test system: A-431; experiment: Cytotoxicity against human A431 cells; type: functional, cell-based
[7] = Cytotoxicity against human AR751 cells; type: functional, cell-based
[8] = test system: LNCaP; experiment: Cytotoxicity against human LNCAP cells; type: functional, cell-based
[9] = test system: PC-3; experiment: Cytotoxicity against human PC-3 cells; type: functional, cell-based

Row | EC50 [1] | SMILES | selectivity ratio [2] | Activity [1] | other results
1 | 1 µg/mL (≈ 1.17 µM) | CC(=O)OC[C@]12[C@H](OC(C)=O)[C@H](OC(C)=O)[C@@H]3[C@@H](OC(=O)c4ccco4)[C@@]14O[C@@]3(C)COC(=O)c1cccnc1C(C)C(C)C(=O)O[C@@H]([C@H](OC(C)=O)[C@@H]2OC(C)=O)[C@]4(C)O (some centres undefined) [HYPONINE A] |  |  | 
2 |  | CC(=O)OC[C@]12[C@H](OC(C)=O)[C@H](OC(C)=O)[C@@H]3[C@@H](OC(C)=O)[C@@]14O[C@@]3(C)COC(=O)c1cccnc1C(C)C(C)C(=O)O[C@@H]([C@H](OC(=O)c1ccco1)[C@@H]2OC(C)=O)[C@]4(C)O (some centres undefined) [HYPONINE F] | > 2.8 |  | 
3 | 2.5 µg/mL (≈ 2.64 µM) | COC(=O)C[C@@H]1C(=O)CCC(C)C(=O)O[C@@H]2[C@@H]3[C@@H](OC(C)=O)[C@@]45O[C@@]3(C)COC(=O)c3cccnc3C(C)C(C)C(=O)O[C@@H]([C@H](OC(C)=O)[C@H](OC(C)=O)[C@@]4(COC1=O)[C@@H]2OC(C)=O)[C@]5(C)O (some centres undefined) [TRIPTONINE A] | > 39.4 |  | 
4 | 0.1 µg/mL (≈ 0.114 µM) | CC(=O)OC[C@]12[C@H](OC(C)=O)[C@H](OC(C)=O)[C@@H]3[C@@H](OC(C)=O)[C@@]14O[C@@]3(C)COC(=O)c1cnccc1C(C)C(C)(O)C(=O)O[C@@H]([C@H](OC(=O)c1ccco1)[C@@H]2OC(C)=O)[C@]4(C)O (some centres undefined) [HYPOGLAUNINE B] | > 1000 |  | 
5 |  | CC(=O)O[C@@H]1[C@@H]2[C@@H](OC(C)=O)[C@@]34O[C@@]2(C)COC(=O)c2cnccc2C(C)C(C)(O)C(=O)O[C@@H]([C@H](OC(C)=O)[C@H](OC(C)=O)[C@@]3(COC(=O)c2ccco2)[C@@H]1OC(C)=O)[C@]4(C)O (some centres undefined) [HYPOGLAUNINE A] | > 769 |  | 
6 |  | CC(=O)OC[C@]12[C@H](OC(C)=O)[C@H](OC(C)=O)[C@@H]3[C@@H](OC(C)=O)[C@@]14O[C@@]3(C)COC(=O)c1cccnc1CCC(C)C(=O)O[C@@H]([C@H](OC(=O)c1ccccc1)[C@@H]2OC(C)=O)[C@]4(C)O (some centres undefined) |  | inactive | 
7 |  | CC(=O)OC[C@]12[C@H](OC(C)=O)[C@H](OC(C)=O)[C@@H]3[C@@H](O)[C@@]14O[C@@]3(C)COC(=O)c1cnccc1C(C)C(C)C(=O)O[C@@H]([C@H](OC(C)=O)[C@@H]2OC(C)=O)[C@@]4(C)O (some centres undefined) [TRIPFORDINE C] |  | inactive | IC50 [3]: > 25 µg/mL; IC50 [4]: > 4 µg/mL; IC50 [5]: > 4 µg/mL; IC50 [6]: > 4 µg/mL; IC50 [7]: > 4 µg/mL; IC50 [8]: > 4 µg/mL; IC50 [9]: > 4 µg/mL
8 | 0.1 µg/mL (≈ 0.123 µM) | CC(=O)O[C@@H]1[C@H](OC(C)=O)[C@@]2(COC(=O)c3ccco3)[C@H](OC(C)=O)C(=O)[C@@H]3[C@@H](OC(C)=O)[C@@]24O[C@@]3(C)COC(=O)c2cccnc2C(C)C(C)C(=O)O[C@@H]1[C@]4(C)O (some centres undefined) [HYPONINE B] | > 1000 |  | 
9 | < 0.1 µg/mL | COC(=O)C[C@@H]1C(=O)CC[C@H](C)C(=O)O[C@@H]2[C@@H]3[C@@H](OC(C)=O)[C@@]45O[C@@]3(C)COC(=O)c3cnccc3[C@@H](C)[C@@H](O)C(=O)O[C@@H]([C@H](OC(C)=O)[C@H](OC(C)=O)[C@@]4(COC1=O)[C@@H]2OC(C)=O)[C@]5(C)O [TRIPTONINE B] | > 1000 |  | 
10 | 0.2 µg/mL (≈ 0.248 µM) | CC(=O)OC[C@]12[C@H](OC(C)=O)[C@H](OC(C)=O)[C@@H]3[C@@H](OC(C)=O)[C@@]14O[C@@]3(C)COC(=O)c1cccnc1C(C)C(C)C(=O)O[C@@H]([C@H](OC(C)=O)[C@@H]2OC(C)=O)[C@]4(C)O (some centres undefined) [EUONYMINE] |  |  | 
11 | 0.9 µg/mL (≈ 1.04 µM) | CC(=O)OC[C@]12[C@H](OC(C)=O)[C@H](OC(C)=O)[C@@H]3[C@@H](OC(=O)c4ccccc4)[C@@]14O[C@@]3(C)COC(=O)c1cccnc1C(C)C(C)C(=O)O[C@@H]([C@H](OC(C)=O)[C@@H]2OC(C)=O)[C@]4(C)O (some centres undefined) |  |  | 
12 |  | CC(=O)OC[C@]12[C@H](OC(C)=O)[C@H](OC(C)=O)[C@@H]3[C@@H](O)[C@@]14O[C@@]3(C)COC(=O)c1cccnc1CCC(C)C(=O)O[C@@H]([C@H](OC(C)=O)[C@@H]2OC(C)=O)[C@@]4(C)O (some centres undefined) [TRIPFORDINE B] |  | inactive | IC50 [3]: > 25 µg/mL; IC50 [4]: > 4 µg/mL; IC50 [5]: > 4 µg/mL; IC50 [6]: > 4 µg/mL; IC50 [7]: > 4 µg/mL; IC50 [8]: > 4 µg/mL; IC50 [9]: > 4 µg/mL
13 |  | CC(=O)OC[C@]12[C@H](OC(C)=O)[C@H](OC(C)=O)[C@@H]3[C@@H](OC(C)=O)[C@@]14O[C@@]3(C)COC(=O)c1cccnc1C(C)C(C)C(=O)O[C@@H]([C@H](OC(=O)c1ccccc1)[C@@H]2OC(C)=O)[C@@]4(C)O (some centres undefined) [FORRESTINE] | > 208 |  | 
14 |  | CC(=O)OC[C@]12[C@H](OC(C)=O)[C@H](OC(C)=O)[C@@H]3[C@@H](OC(=O)c4ccccc4)[C@@]14O[C@@]3(C)COC(=O)c1cccnc1C(C)C(C)C(=O)O[C@@H]([C@H](OC(=O)c1cccnc1)[C@@H]2OC(C)=O)[C@]4(C)O (some centres undefined) |  | inactive | 
15 |  | CC(=O)O[C@@H]1[C@@H]2[C@@H](OC(C)=O)[C@@]34O[C@@]2(C)COC(=O)c2cnccc2C(C)C(C)C(=O)O[C@@H]([C@H](OC(C)=O)[C@H](OC(C)=O)[C@@]3(COC(=O)c2ccco2)[C@@H]1OC(C)=O)[C@]4(C)O (some centres undefined) |  | inactive | 
16 | 0.88 µg/mL (≈ 1.15 µM) | CC(=O)OC[C@]12[C@H](OC(C)=O)[C@H](OC(C)=O)[C@@H]3[C@@H](O)[C@@]14O[C@@]3(C)COC(=O)c1cccnc1C(C)C(C)C(=O)O[C@@H]([C@H](OC(C)=O)[C@@H]2OC(C)=O)[C@]4(C)O (some centres undefined) [NEOEUONYMINE] | > 113 |  | 
17 |  | CC(=O)OC[C@]12[C@H](OC(C)=O)[C@H](OC(C)=O)[C@@H]3[C@@H](OC(C)=O)[C@@]14O[C@@]3(C)COC(=O)c1cccnc1CCC(C)C(=O)O[C@@H]([C@H](OC(=O)c1ccco1)[C@@H]2OC(C)=O)[C@]4(C)O (some centres undefined) |  | inactive | 

Row | SMILES | EC50 [1] | selectivity ratio [2] | Activity [1] | other results
18 | CC(=O)OC[C@]12[C@H](OC(C)=O)[C@H](OC(C)=O)[C@@H]3[C@@H](OC(C)=O)[C@@]14O[C@@]3(C)COC(=O)c1cccnc1CCC(C)(O)C(=O)O[C@@H]([C@H](O)[C@@H]2OC(C)=O)[C@@]4(C)O (some centres undefined) [TRIPFORDINE A] | 13.4 µg/mL (≈ 17.2 µM) | 1.9 |  | IC50 [3]: > 25 µg/mL; IC50 [4]: > 4 µg/mL; IC50 [5]: > 4 µg/mL; IC50 [6]: > 4 µg/mL; IC50 [7]: > 4 µg/mL; IC50 [8]: > 4 µg/mL; IC50 [9]: > 4 µg/mL
19 | CC(=O)OC[C@]12[C@H](OC(C)=O)[C@H](OC(C)=O)[C@@H]3[C@@H](OC(C)=O)[C@@]14O[C@@]3(C)COC(=O)c1cccnc1CCC(C)(O)C(=O)O[C@@H]([C@H](OC(=O)c1ccco1)[C@@H]2OC(C)=O)[C@]4(C)O (some centres undefined) [WILFORTRINE] | < 0.1 µg/mL | > 1000 |  | 
20 | CC(=O)OC[C@]12[C@H](OC(C)=O)[C@H](OC(C)=O)[C@@H]3[C@@H](OC(C)=O)[C@@]14O[C@@]3(C)COC(=O)c1cccnc1CCC(C)(O)C(=O)O[C@@H]([C@H](OC(=O)c1ccccc1)[C@@H]2OC(C)=O)[C@]4(C)O (some centres undefined) [WILFORDINE] | < 0.1 µg/mL | > 200 |  | 
